Active and inactive are the calls of the source. The calls are words filed in the database; no cut-off is given here.

Assay [1] has as its system HeLa. Briefly: Upregulation of cdc25c protein expression in human HeLa cells at 0.6 to 2.5 uM after 24 to 48 hrs by Western blot analysis. The format is functional, cell-based. The method in brief:
(§1)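 Treated cells washed twice in ice-cold PBS, lysed 30 min on ice, lysate cleared at 15000×g, 4 °C, 10 min; protein by BCA. 20 μg per lane on SDS-PAGE (7.5–15%), PVDF transfer, overnight block at 4 °C; primary antibodies 2 h at room temperature, peroxidase secondaries 60 min, ECL detection; β-actin loading control.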
On the technique in general: Immunoblotting shows a protein as a band on a membrane.

In assay [2] the test system is HeLa. Kind of assay: Induction of apoptosis in human HeLa cells assessed as increase of Bcl-2 protein expression up to 2.5 uM after 24 to 48 hrs by Western blot analysis. Format: functional, cell-based. The method in brief:
as §1

Assay [3] has as its system HeLa. Kind of assay: Induction of apoptosis in human HeLa cells assessed as necrotic cells at 5 uM after 24 hrs using FITC-conjugated annexin V and propidium iodide staining by flow cytometry assay (RVb = 1.9 %). The format is functional. On the technique in general: A flow cytometer gives signals particle by particle.
The subject of assay [4] is HeLa. Kind of assay: Induction of apoptosis in human HeLa cells assessed as early apoptotic cells at 2.5 uM after 24 hrs using FITC-conjugated annexin V and propidium iodide staining by flow cytometry assay (RVb = 1.5 %). The format is functional.
Assay [5] concerns HL-60. Briefly: Antiproliferative activity against human HL60 cells after 72 hrs by MTT assay. The settings on record: HL-60, 72 h. The format is functional, cell-based. On the technique in general: Tetrazolium dyes change colour on reduction, which living cells bring about.
Assay [6] relates to Jurkat. Briefly: Cell cycle arrest in human Jurkat cells assessed as accumulation at S phase at 1.25 uM after 24 hrs using propidium iodide staining by flow cytometry relative to control. Format: functional. The method in brief:
(§2)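 Exponentially growing cells (5 × 10^5) exposed to graded compound levels, 0.312 to 5 μM, for 24 or 48 h; collected, fixed in ice-cold 70% ethanol, treated with lysis buffer containing RNase A and 0.1% Triton X-100, stained with propidium iodide; DNA content read by flow cytometry. Mean ± SEM of two independent experiments.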

For assay [7], the system named is Jurkat. Kind of assay: Cell cycle arrest in human Jurkat cells assessed as hypodiploid peak at sub-G1 phase at 0.312 to 5 uM uM after 48 hrs using propidium iodide staining by flow cytometry. The format is functional, cell-based. The method in brief:
as §2

Assay [8] concerns HeLa. Kind of assay: Induction of apoptosis in human HeLa cells assessed as necrotic cells at 2.5 uM after 24 hrs using FITC-conjugated annexin V and propidium iodide staining by flow cytometry assay (RVb = 1.9 %). Format: functional.
The subject of assay [9] is HeLa. Briefly: Induction of apoptosis in human HeLa cells assessed as necrotic cells at 1.25 uM after 24 hrs using FITC-conjugated annexin V and propidium iodide staining by flow cytometry assay (RVb = 1.9 %). Format: functional.
Assay [10] concerns Jurkat. Kind of assay: Cell cycle arrest in human Jurkat cells assessed as accumulation at G2/M phase at 1.25 uM after 24 hrs using propidium iodide staining by flow cytometry relative to control. The format is functional. The gist of the method:
as §2

The test system of assay [11] is Jurkat. Briefly: Cell cycle arrest in human Jurkat cells assessed as accumulation at G2/M phase after 24 hrs using propidium iodide staining by flow cytometry. The format is functional, cell-based. The gist of the method:
as §2

Assay [12] has as its system HeLa. Kind of assay: Induction of apoptosis in human HeLa cells assessed as ROS production after 24 to 48 hrs using H2-DCFDA staining by flow cytometry. The format is functional, cell-based. The gist of the method:
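ROS probe: after 24 or 48 h exposure, HeLa cells resuspended in HBSS with 0.1 μM H2DCFDA, incubated 30 min at 37 °C, spun and resuspended in HBSS; fluorescence recorded by flow cytometry, excitation 488 nm, emission 530 nm.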

As usually defined, the IC50 is the midpoint of a concentration-inhibition curve. Read a low IC50 as inhibition by little substance. On to `CCOc1ccc(Nc2c(C(=O)c3cc(OC)c(OC)c(OC)c3)sc3ccccc23)cc1`, for which the outcome in assay [1], in assay [2], in [7] and in assay [12] was Active. In addition, the Activity in assay [3] was 17.4%; in assay [4], 6.4%; in assay [6] it was 18%; in assay [8] it was 19.3%; in assay [9] it was 13.4%; in [10], 70%. In addition, the Activity entry in [11] was “Dose-dependent effect”. This molecule also returned a 50% inhibitory concentration (IC50) in [5] of 500 nM.

Values taken from ChEMBL document CHEMBL1629488, “Synthesis and biological evaluation of 2-(3',4',5'-trimethoxybenzoyl)-3-aryl/arylaminobenzo[b]thiophene derivatives as a novel class of antiproliferative agents” (Eur J Med Chem, 2010).
